For 13 compounds, inhibition and Activity results are on record in ChEMBL document CHEMBL3352738, “A new phenylpropanoid and an alkylglycoside from Piper retrofractum leaves with their antioxidant and α-glucosidase inhibitory activity” (Bioorg Med Chem Lett, 2014).

In general, inhibition refers to the relative decrease from the control value, in per cent. Low values mean a weak effect, high ones a strong effect.

A short description of data set [1]: Inhibition of alpha-glucosidase (unknown origin) using 3 mM p-NPG solution at 50 uM relative to control. As to conditions: Rattus norvegicus.
Data set [2] is described as follows: Metal chelating activity of the compound assessed as Cu2+ chelating activity at 10 uM by fluorescence assay relative to control. Format: physicochemical.
Data set [3] in a line: Antioxidant activity assessed as […] reduction power at 1 uM after 1 hr by cupric ion reducing antioxidant capacity assay. It counts as physicochemical.
The nature of data set [4]: Antioxidant activity assessed as trolox equivalent of AAPH radical scavenging activity at 10 uM after 2 mins by ORAC-RCoo assay. It counts as physicochemical. In short, it runs like this:
(§1)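 Peroxyl radical scavenging was measured by the oxygen radical absorbance capacity (ORAC) assay, with Trolox as the positive control. Values are reported as Trolox equivalents (TE).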

A short description of data set [5]: Antioxidant activity assessed as […] reduction power at 10 uM after 1 hr by cupric ion reducing antioxidant capacity assay. It counts as physicochemical.
Data set [6] can be described thus: Antioxidant activity assessed as trolox equivalent of AAPH radical scavenging activity at 1 uM after 2 mins by ORAC-RCoo assay. Format: physicochemical. In short, it runs like this: as §1

On to `OC[C@@]1(O)CO[C@@H](OC[C@H]2O[C@@H](OCc3ccccc3)[C@H](O)[C@@H](O)[C@@H]2O)[C@@H]1O`, for which, in data set [1], the inhibition was found to be 7.93%. In addition, the Activity in data set [2] amounted to 19.3%; in data set [3], 0.46 µM; in data set [4], 1.61 µM; in data set [5], 0.84 µM; in data set [6] it was 0.15 µM.
`CC(C)O[C@@H]1O[C@H](CO)[C@@H](O)[C@H](O)[C@H]1O` displayed an inhibition in data set [1] of 7.31%. Further, the Activity stood at 20.97% in data set [2]; 0.29 µM in data set [3]; 1.79 µM in data set [4]; 0.54 µM in data set [5]; 0.22 µM in data set [6].
In the case of `COc1cc(C[C@@H](O)CO)ccc1O`, the Activity in data set [2] came to 25%; in data set [3] it was 9.01 µM; in data set [4], 28.2 µM; in data set [5], 43.82 µM; in data set [6], 3.59 µM.
For the compound `CC(C)O[C@@H]1O[C@H](CO[C@@H]2OC[C@@H](O)[C@H](O)[C@H]2O)[C@@H](O)[C@H](O)[C@H]1O`, in data set [1], the inhibition turned out to be 7.49%. Further, the Activity was 21.67% in data set [2]; 0.27 µM in data set [3]; 2.13 µM in data set [4]; 0.63 µM in data set [5]; 0.31 µM in data set [6].
For `OC[C@H]1O[C@@H](OCc2ccccc2)[C@H](O)[C@@H](O)[C@@H]1O`, the inhibition in data set [1] is 12%. Also, the Activity in data set [2] turned out to be 22.39%; in data set [3] it was 0.41 µM; in data set [4], 1.83 µM; in data set [5], 0.69 µM; in data set [6], 0.18 µM.
`CCCCC[C@H](C)O[C@@H]1O[C@H](CO[C@@H]2OC[C@@H](O)[C@H](O)[C@H]2O)[C@@H](O)[C@H](O)[C@H]1O` displayed an inhibition in data set [1] of 8.54%. The Activity came to 20.58% in data set [2]; 0.17 µM in data set [3]; 2.26 µM in data set [4]; 0.59 µM in data set [5]; 0.48 µM in data set [6].
`C=CCc1ccc(O[C@@H]2O[C@H](CO)[C@@H](O)[C@H](O)[C@H]2O)c(O[C@@H]2O[C@H](CO)[C@@H](O)[C@H](O)[C@H]2O)c1` came in with an inhibition in data set [1] of 7.02%. For the same compound, the Activity in data set [2] was 21.8%; in data set [3], 0.32 µM; in data set [4], 1.71 µM; in data set [5] it was 0.65 µM; in data set [6], 0.17 µM.
For `COc1cc(O[C@@H]2O[C@H](CO)[C@@H](O)[C@H](O)[C@H]2O)ccc1O` [TACHIOSIDE], the inhibition in data set [1] is 4.6%. For the same compound, the Activity in data set [2] is 21.42%; in data set [3], 0.21 µM; in data set [4] it was 1.65 µM; in data set [5], 0.63 µM; in data set [6] it was 0.21 µM.
`COc1cc(C[C@@H](O)CO)ccc1O[C@@H]1O[C@H](CO)[C@@H](O)[C@H](O)[C@H]1O` came in with an inhibition in data set [1] of 11.7%. The Activity was 24.21% in data set [2]; 0.29 µM in data set [3]; 2.88 µM in data set [4]; 0.96 µM in data set [5]; 0.55 µM in data set [6].
As to `CCCCO[C@@H]1O[C@H](CO)[C@@H](O)[C@H](O)[C@H]1O`, the Activity in data set [2] stood at 18.04%; in data set [3], 0.18 µM; in data set [4], 3.64 µM; in data set [5], 1.68 µM; in data set [6] it was 0.62 µM.
In the case of `CCCCC[C@H](C)O[C@@H]1O[C@H](CO[C@@H]2OC[C@](O)(CO)[C@H]2O)[C@@H](O)[C@H](O)[C@H]1O`, in data set [1], the inhibition was determined as 8.62%. In addition, the Activity in data set [2] came to 19.63%; in data set [3], 0.34 µM; in data set [4] it was 3.07 µM; in data set [5], 1.13 µM; in data set [6], 1.04 µM.
As to `CC1=CC(=O)CC(C)(C)[C@@]1(O)CC[C@@H](C)O[C@@H]1O[C@H](CO)[C@@H](O)[C@H](O)[C@H]1O`, the inhibition in data set [1] stood at 6.9%. The Activity amounted to 20.5% in data set [2]; 0.21 µM in data set [3]; 0.92 µM in data set [4]; 0.34 µM in data set [5]; 0.12 µM in data set [6].
In data set [1], `C=CCc1ccc(O)c(O)c1` [HYDROXYCHAVICOL] returned an inhibition of 9.08%. Also, the Activity is 20.48% in data set [2]; 1.55 µM in data set [3]; 16.26 µM in data set [4]; 22.77 µM in data set [5]; 2.55 µM in data set [6].
